Results taken from ChEMBL document CHEMBL5338743, “Identification of a Selective SCoR2 Inhibitor That Protects Against Acute Kidney Injury” (J Med Chem, 2023).
Active and inactive are the calls of the source. The rule behind the calls is not given here.

Columns and labels:
[1] = target: T1, Aldo-keto reductase family 1 member A1 (Homo sapiens) (UniProt P14550); test: (§1) Binding affinity to C-terminal 6His-tagged human recombinant SCoR2 AKR1A1 expressed in Escherichia coli BL21-CodonPlus competent cells assessed as thermal stability by measuring melting temperature at +/- 250 uM preincubated for 15 mins with NADP+ followed by compound addition and measured after 30 mins by SYPRO orange dye based DSF analysis (reference value: 51.4 degreeC)
T1 sequence (whole entry): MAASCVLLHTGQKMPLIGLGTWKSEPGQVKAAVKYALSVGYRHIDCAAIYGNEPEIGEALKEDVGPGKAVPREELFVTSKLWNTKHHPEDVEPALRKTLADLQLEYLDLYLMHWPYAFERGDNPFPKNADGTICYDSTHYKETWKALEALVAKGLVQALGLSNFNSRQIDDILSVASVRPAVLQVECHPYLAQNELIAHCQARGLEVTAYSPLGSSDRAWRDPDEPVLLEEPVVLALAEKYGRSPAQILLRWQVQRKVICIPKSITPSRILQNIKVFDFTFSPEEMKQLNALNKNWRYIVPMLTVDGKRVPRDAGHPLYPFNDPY
Outline: (§2)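 5 μM protein with or without 250 μM NADPH or NADP⁺ and 250 μM inhibitor; cofactor preincubated 15 min, then inhibitor 30 min at room temperature. 10X SYPRO Orange added; temperature ramped 25–70°C in 0.3°C steps. DMSO-matched controls (1%); duplicates.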

[2] = target: T1, Aldo-keto reductase family 1 member A1 (Homo sapiens); test: as §1, with “NADPH” for “NADP+”; outline: as §2
Mus musculus [3] = test: In vivo inhibition of SCoR2 in C57BL/6J mouse assessed as reduction in SNO-CoA metabolic activity in brain at 120 mg/kg body weight, ip administered as single dose into abdomen measured after 18 hrs; assay type: functional, organism-based
Outline: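 Single i.p. injection into the mouse abdomen, DMSO vehicle; organs collected 18 h later. Tissues homogenized in 50 mM phosphate pH 7.0, 150 mM NaCl, EDTA/DTPA, then clarified; lysate started reactions with 200 μM SNO-CoA and 100 μM NADPH, 2 min, NADPH loss monitored, in triplicate. Compared with vehicle and SCoR2−/− kidneys.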

[4] = In vivo inhibition of SCoR2 in ischemia/reperfusion induced acute kidney injury mouse model assessed as reduction in SNO-CoA metabolic activity in kidneys at 120 mg/kg, ip pretreated for 18 hrs followed by kidney injury surgery and measured after 24 hrs relative to control; assay type: functional; details: time 42 hrs
Outline: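 Male mice (9–11 weeks, 25–28 g) dosed i.p. 18 h before renal ischemia–reperfusion surgery under isoflurane; kidneys taken 24 h after reperfusion. Kidney lysate SNO-CoA reductase activity measured with 200 μM SNO-CoA, 100 μM NADPH, 2 min, triplicate assays; DMSO-treated controls.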

Mus musculus [5] = test: Protection against ischemia/reperfusion induced acute kidney injury in mouse assessed as reduction in tubular lysis at 120 mg/kg, ip pretreated for 18 hrs followed by kidney injury surgery and measured after 24 hrs by H and E staining based analysis; assay type: functional, organism-based; details: time 42.0 hrs
Outline: (§3)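 Mice dosed i.p. 120 mg/kg 18 h before I/R surgery, kidneys harvested 24 h later, H&E-stained. Tubular lysis, brush-border loss and luminal debris scored 0–2 over more than five fields per animal; n=5 mice per group, vehicle controls.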

Mus musculus [6] = test: Protection against ischemia/reperfusion induced acute kidney injury in mouse assessed as reduction in loss of brush borders at 120 mg/kg, ip pretreated for 18 hrs followed by kidney injury surgery and measured after 24 hrs by H and E staining based analysis; assay type: functional, organism-based; details: time 42.0 hrs; outline: as §3
Mus musculus [7] = test: Protection against ischemia/reperfusion induced acute kidney injury in mouse assessed as reduction in sloughed debris in the tubular lumen at 120 mg/kg, ip pretreated for 18 hrs followed by kidney injury surgery and measured after 24 hrs by H and E staining based analysis; assay type: functional, organism-based; details: time 42.0 hrs; outline: as §3

- Tm [1]: 54.4 °C
- Tm [2]: 53.4 °C
SMILES: O=C1NC(=O)C2(N1)c1ccccc1-c1ccc(C3CC3)cc12 (configuration not stated)
- inhibition (Mus musculus [3]): inactive
- inhibition in vivo at 120 mg/kg [4]: 80%
- Activity (Mus musculus [5]): Active
- Activity (Mus musculus [6]): Active
- Activity (Mus musculus [7]): Active
